In PMC8055291 (Journal of Inflammation Research, 2021):

Assays:
Assay in all cases: SPR analysis
Type in all cases: binding
[1] = target: mitogen-activated protein kinase (MAPK1) (Homo sapiens, UniProt P28482); settings: for kon: read-out: Ka (association rate constant); for koff: read-out: Kd (dissociation rate constant)
Outline: (§1)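 Each protein was amine-coupled to the chip after NHS/EDC (1:1, v/v) activation, at 14,874 RU (MMP-9), 11,000 RU (MAPK1), 11,800 RU (NFKB1) and 11,000 RU (TNF-α). A reference channel was activated and blocked without protein. Analytes flowed at 30 μL/min, with 60 s association and 120 s dissociation. Curves were fitted with 1:1 Langmuir and steady-state affinity models to give Ka, Kd and KD.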

[2] = target: T1, nuclear factor kappa B (NFKB1) (Homo sapiens, UniProt P19838)
T1 sequence (P19838 1-968): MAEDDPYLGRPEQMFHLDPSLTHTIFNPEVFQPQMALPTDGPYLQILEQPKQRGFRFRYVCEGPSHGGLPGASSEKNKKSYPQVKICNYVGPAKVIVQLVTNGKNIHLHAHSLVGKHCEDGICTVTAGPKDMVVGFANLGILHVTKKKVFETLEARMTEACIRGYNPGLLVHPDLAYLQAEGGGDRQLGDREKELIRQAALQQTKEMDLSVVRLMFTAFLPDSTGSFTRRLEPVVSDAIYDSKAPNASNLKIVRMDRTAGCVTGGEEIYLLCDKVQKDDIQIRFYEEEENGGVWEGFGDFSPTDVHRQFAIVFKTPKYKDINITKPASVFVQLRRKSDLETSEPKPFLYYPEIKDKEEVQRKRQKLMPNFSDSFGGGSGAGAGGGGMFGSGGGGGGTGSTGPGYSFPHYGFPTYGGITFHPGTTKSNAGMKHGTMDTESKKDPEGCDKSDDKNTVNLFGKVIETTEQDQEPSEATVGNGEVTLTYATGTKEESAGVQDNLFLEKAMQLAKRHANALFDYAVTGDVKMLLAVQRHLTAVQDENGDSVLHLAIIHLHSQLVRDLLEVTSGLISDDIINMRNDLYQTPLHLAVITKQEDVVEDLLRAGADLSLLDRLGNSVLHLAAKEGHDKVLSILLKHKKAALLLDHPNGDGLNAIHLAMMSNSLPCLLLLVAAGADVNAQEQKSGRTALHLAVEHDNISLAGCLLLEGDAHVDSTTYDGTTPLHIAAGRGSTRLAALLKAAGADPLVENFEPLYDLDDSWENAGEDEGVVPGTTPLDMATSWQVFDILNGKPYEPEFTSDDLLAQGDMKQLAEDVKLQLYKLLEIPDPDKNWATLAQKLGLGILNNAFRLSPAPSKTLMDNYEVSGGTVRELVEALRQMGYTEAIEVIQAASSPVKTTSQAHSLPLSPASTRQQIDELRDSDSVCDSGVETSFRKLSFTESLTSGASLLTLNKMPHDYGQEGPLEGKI
Outline: as §1

[3] = target: tumor necrosis factor (TNF-α) (Homo sapiens, UniProt P01375)
tumor necrosis factor (TNF-α), sequence (P01375 77-233 limits assumed): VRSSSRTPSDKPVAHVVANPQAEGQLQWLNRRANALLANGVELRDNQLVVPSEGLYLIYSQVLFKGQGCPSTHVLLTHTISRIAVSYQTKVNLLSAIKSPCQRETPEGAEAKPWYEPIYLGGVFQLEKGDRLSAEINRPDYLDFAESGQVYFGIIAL
Outline: as §1

[4] = target: matrix metalloproteinase-9 (MMP-9) (Homo sapiens, UniProt P14780)
matrix metalloproteinase-9 (MMP-9), sequence (P14780 94-707): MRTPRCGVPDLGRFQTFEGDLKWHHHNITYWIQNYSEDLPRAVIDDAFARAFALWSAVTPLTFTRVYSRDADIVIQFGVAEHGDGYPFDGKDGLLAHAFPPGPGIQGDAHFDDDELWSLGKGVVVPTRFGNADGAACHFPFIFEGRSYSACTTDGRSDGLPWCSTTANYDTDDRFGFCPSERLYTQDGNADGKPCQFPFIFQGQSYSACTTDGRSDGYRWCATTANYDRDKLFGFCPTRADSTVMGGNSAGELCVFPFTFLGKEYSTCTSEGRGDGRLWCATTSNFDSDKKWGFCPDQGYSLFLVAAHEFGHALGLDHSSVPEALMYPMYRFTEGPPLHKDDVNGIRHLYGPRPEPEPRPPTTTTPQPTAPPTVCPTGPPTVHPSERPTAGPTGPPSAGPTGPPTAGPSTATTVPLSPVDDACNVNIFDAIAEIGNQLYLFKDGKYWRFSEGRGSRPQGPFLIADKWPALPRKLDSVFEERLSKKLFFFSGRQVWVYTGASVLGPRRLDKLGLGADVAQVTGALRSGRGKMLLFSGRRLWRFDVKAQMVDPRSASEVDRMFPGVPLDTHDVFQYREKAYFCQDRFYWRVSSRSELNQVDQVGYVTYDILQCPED
Outline: as §1

mitogen-activated protein kinase (MAPK1), sequence (P28482 whole entry): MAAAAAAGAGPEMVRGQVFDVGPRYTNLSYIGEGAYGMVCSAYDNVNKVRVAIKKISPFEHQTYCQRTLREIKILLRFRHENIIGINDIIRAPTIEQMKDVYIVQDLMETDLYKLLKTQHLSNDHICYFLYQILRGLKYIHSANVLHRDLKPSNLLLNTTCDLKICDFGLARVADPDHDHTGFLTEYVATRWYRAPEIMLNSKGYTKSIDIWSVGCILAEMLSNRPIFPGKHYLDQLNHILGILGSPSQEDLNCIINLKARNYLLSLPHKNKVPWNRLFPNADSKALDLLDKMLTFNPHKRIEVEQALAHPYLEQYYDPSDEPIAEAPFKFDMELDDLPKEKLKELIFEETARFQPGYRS

Kd [1]	kon [1]	koff [1]	Kd [4]	SMILES	other results
26.6 µM	9290 M⁻¹ s⁻¹	0.247 s⁻¹		CC(C)=CCc1cc2c(cc1O)O[C@H](c1ccc(O)cc1)CC2=O [Bavachin]	
6.05 µM				COc1cc2c(cc1CC=C(C)C)C(=O)C[C@@H](c1ccc(O)cc1)O2 [Bavachinin A]	
				COc1ccc(-c2coc3cc(O)ccc3c2=O)cc1 [Formononetin]	Kd [2]: 32.5 µM
			2.7 µM	O=C(/C=C/c1ccc(O[C@@H]2O[C@H](CO)[C@@H](O)[C@H](O)[C@H]2O)cc1)c1ccc(O)cc1O [Isoliquiritin]	Kd [3]: 3.6 µM
382 µM	258 M⁻¹ s⁻¹	0.0984 s⁻¹	105 µM	O=C1C[C@@H](c2ccc(O[C@@H]3O[C@H](CO)[C@@H](O)[C@H](O)[C@H]3O)cc2)Oc2cc(O)ccc21 [Liquiritin]	kon ([4]; read-out: Ka (association rate constant)): 251 M⁻¹ s⁻¹; koff ([4]; read-out: Kd (dissociation rate constant)): 0.0264 s⁻¹
41.4 µM				COc1ccc(-c2coc3cc(O[C@@H]4O[C@H](CO)[C@@H](O)[C@H](O)[C@H]4O)ccc3c2=O)cc1 [Ononin]	
